Calls of active or inactive are those of the source. The rule behind the calls is not given here.
Key:
[1] = system: Trypanosoma cruzi; test: Antitrypanosomal activity against Trypanosoma cruzi Y strain bloodstream trypomastigotes assessed as lysis of parasite in presence of 5 % mouse blood incubated for 24 hrs by Neubauer chamber method; format: functional, organism-based
Method in brief: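 Y strain bloodstream trypomastigotes came from infected albino mice at peak parasitaemia, purified by differential centrifugation, in RPMI at 10^7 cells/mL with 10% mouse blood. They were mixed 1:1 with compound at twice the final concentration (5% blood final), 24 h at 4 °C, with DMSO ≤0.4% final. Neubauer chamber counting; IC50 is 50% lysis; at least three independent experiments.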

[2] = Cytotoxicity against albino Swiss mouse peritoneal macrophages assessed as reduction in cell viability incubated for 24 hrs by Presto blue assay; format: tissue-based, Macrophage; settings: read-out: LC50
Method in brief: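 Primary peritoneal macrophages from Albino Swiss mice were seeded at 2.5 × 10^4 cells per well in RPMI-1640 (pH 7.2, 10% FBS, 2 mM glutamine) and grown 24 h at 37 °C. They were then treated 24 h at 37 °C with compound from DMSO stock (final DMSO ≤0.4%).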

[3] = system: HCT-116; test: Cytotoxicity against human HCT-116 cells assessed as reduction in cell viability after 72 hrs by MTT assay; format: functional, cell-based; settings: HCT-116, 72 h
Method in brief: (§1)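 Cells were grown in medium with 10% FBS, 2 mM L-glutamine, penicillin and streptomycin at 37 °C, 5% CO2. Seeding per well was 0.1 × 10^6 for leukaemia, PC3, L929 and NCI-H460, and 0.7 × 10^5 for HCT-116. Compounds in DMSO (0.1% final) were applied for 72 h. MTT (0.5 mg/mL) was added for 3 h, formazan dissolved in DMSO, and absorbance read at 550 nm. IC50 by nonlinear regression; three independent experiments in triplicate.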

[4] = system: NCI-H460; test: Cytotoxicity against human NCI-H460 cells assessed as reduction in cell viability after 72 hrs by MTT assay; format: functional, cell-based; settings: NCI-H460, 72 h
Method in brief: as §1, with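 “CO2.” for “CO2. Seeding per well was 0.1 × 10^6 for leukaemia, PC3, L929 and NCI-H460, and 0.7 × 10^5 for HCT-116.”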

[5] = system: PC-3; test: Cytotoxicity against human PC-3 cells assessed as reduction in cell viability after 72 hrs by MTT assay; format: functional, cell-based; settings: PC-3, 72 h; method in brief: as §1
[6] = system: HL-60; test: Cytotoxicity against human HL-60 cells assessed as reduction in cell viability after 72 hrs by MTT assay; format: functional, cell-based; settings: HL-60, 72 h
Method in brief: as §1, with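 “CO2.” for “CO2. Seeding per well was 0.1 × 10^6 for leukaemia, PC3, L929 and NCI-H460, and 0.7 × 10^5 for HCT-116.”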

[7] = system: K562; test: Cytotoxicity against human K562 cells assessed as reduction in cell viability after 72 hrs by MTT assay; format: functional, cell-based; settings: K562, 72 h; method in brief: as §1
[8] = Cytotoxicity against human Lucena1 cells assessed as reduction in cell viability after 72 hrs by MTT assay; format: functional, cell-based; settings: Lucena 1, 72 h; method in brief: as §1
[9] = system: L929; test: Cytotoxicity against mouse L929 cells assessed as reduction in cell viability after 72 hrs by MTT assay; format: cell-based; settings: L929, 72 h; method in brief: as §1
[10] = Selectivity index, ratio of IC50 for mouse L929 cells to IC50 for human HCT116 cells after 72 hrs by MTT assay; format: toxicity; settings: L929 cells versus HCT116 cells, read-out: Ratio IC50
Method in brief: (§2)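 Both cell types were kept in medium with 10% FBS, 2 mM L-glutamine and penicillin/streptomycin at 37 °C, 5% CO2. Seeding was 0.7 × 10^5 cells per well for HCT-116, 0.1 × 10^6 for the other lines. Cells got compound in DMSO (0.1% final) for 72 h, then 0.5 mg/mL MTT for 3 h, with formazan read at 550 nm. IC50 came from nonlinear regression over three independent experiments in triplicate. SI is the L929 IC50 divided by the cancer-line IC50.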

[11] = Selectivity index, ratio of IC50 for mouse L929 cells to IC50 for human NCI-H460 cells after 72 hrs by MTT assay; format: toxicity; settings: L929 cells versus NCI-H460 cells, read-out: Ratio IC50; method in brief: as §2
[12] = Selectivity index, ratio of IC50 for mouse L929 cells to IC50 for human PC3 cells after 72 hrs by MTT assay; format: toxicity; settings: L929 cells versus PC3 cells, read-out: Ratio IC50; method in brief: as §2
[13] = Selectivity index, ratio of IC50 for mouse L929 cells to IC50 for human HL-60cells after 72 hrs by MTT assay; format: toxicity; settings: L929 cells versus HL-60 cells, read-out: Ratio IC50; method in brief: as §2
[14] = Selectivity index, ratio of IC50 for mouse L929 cells to IC50 for human K-562 cells after 72 hrs by MTT assay; format: toxicity; settings: L929 cells versus K-562 cells, read-out: Ratio IC50; method in brief: as §2
[15] = Selectivity index, ratio of IC50 for mouse L929 cells to IC50 for human Lucena1 cells after 72 hrs by MTT assay
Method in brief: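 Selectivity index is the ratio of IC50 in murine L929 fibroblasts to IC50 in Lucena 1 cells, each measured by 72 h MTT assay (absorbance 550 nm). IC50 values came from nonlinear regression of three independent experiments in triplicate.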

[16] = system: K562; test: Induction of reactive oxygen species generation in human K562 cells at 40 uM measured after 3 hr by H2DCFDA probe-based flow cytometry; format: functional, cell-based
Method in brief: (§3)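 K-562 cells were pre-loaded with 10 μM CM-H2DCFDA for 1 h in the dark at 37 °C/5% CO2, washed with PBS, then incubated with compound in fresh medium for 1 or 3 h. Cells were resuspended in PBS with 1 μg/mL propidium iodide and analysed by flow cytometry on ice. DCF fluorescence (ex 490/em 525 nm) was read in PI-negative cells, 10 000 events per sample. Menadione 20 μM and H2O2 150 μM were positive controls. Mean ± SEM of three independent experiments.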

[17] = Selectivity index, ratio of LC50 for cytotoxicity against albino Swiss mouse peritoneal macrophages to IC50 for Antitrypanosomal activity against Trypanosoma cruzi Y strain bloodstream trypomastigotes assessed as lysis of parasite in presence of 5 % mouse blood; format: toxicity
Method in brief: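 Y-strain bloodstream trypomastigotes came from infected albino mice at peak parasitaemia and were purified by differential centrifugation. They were resuspended at 10^7/mL in RPMI with 10% mouse blood and mixed 1:1 with compound at twice the final concentration (DMSO ≤0.4%). Incubation was 24 h at 4 °C (5% blood per footnote).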

[18] = system: Trypanosoma cruzi; test: Antitrypanosomal activity against Trypanosoma cruzi Y strain bloodstream trypomastigotes assessed as lysis of parasite in absence of mouse blood incubated for 24 hrs by Neubauer chamber method; format: functional, organism-based
Method in brief: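 T. cruzi Y strain bloodstream trypomastigotes came from infected albino mice at peak parasitaemia and were purified by differential centrifugation. They were exposed to compounds for 24 h at 37 °C without blood. Parasites were counted in a Neubauer chamber, and IC50 is the concentration lysing 50% of parasites. Values are mean ± SD of at least three independent experiments.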

[19] = Selectivity index, ratio of LC50 for cytotoxicity against albino Swiss mouse peritoneal macrophages to IC50 for Antitrypanosomal activity against Trypanosoma cruzi Y strain bloodstream trypomastigotes assessed as lysis of parasite in absence of mouse blood; format: toxicity
Method in brief: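 Y-strain bloodstream trypomastigotes came from infected albino mice at peak parasitaemia and were purified by differential centrifugation into RPMI. They were exposed 24 h at 37 °C without blood to compound (DMSO ≤0.4%).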

[20] = system: K562; test: Induction of reactive oxygen species generation in human K562 cells at 40 uM measured after 1 hr by H2DCFDA probe-based flow cytometry; format: functional, cell-based; method in brief: as §3

`Cc1ccc(S(=O)(=O)n2cc(COC3=C/C(=N\c4ccc(Br)cc4)c4ccccc4C3=O)nn2)cc1` showed an IC50 [1] of over 500 µM, a CC50 at 24 h [2] of over 100 µM and an IC50 [3] of 9.25 µM. For the same compound, the IC50 [4] was 9.41 µM, the IC50 [5] was 3.41 µM and the IC50 [6] was 4.22 µM. For the same compound, the IC50 [7] was 5.4 µM, the IC50 [8] was 3.32 µM and the IC50 [9] was over 17.8 µM. For the same compound, the selectivity ratio at 72 h [10] was 1.9, the selectivity ratio at 72 h [11] was 1.9 and the selectivity ratio at 72 h [12] was 5.2. For the same compound, the selectivity ratio at 72 h [13] was 4.2, the selectivity ratio at 72 h [14] was 3.3 and the “Ratio IC50” value [15] was 5.3. For the same compound, the Activity [16] was “Active”.
With `Cc1ccc(SC2=CC(=O)C(=O)c3ccccc32)cc1` the IC50 [1] was 88.7 µM, the CC50 at 24 h [2] was 81.4 µM and the selectivity ratio [17] was 0.92. For the same compound, the IC50 [18] was 3.4 µM, the selectivity ratio [19] was 23.9 and the IC50 [3] was over 20 µM. For the same compound, the IC50 [4] was over 20 µM, the IC50 [5] was over 20 µM and the IC50 [6] was 4.14 µM. For the same compound, the IC50 [7] was 14.9 µM, the IC50 [8] was 12.8 µM and the IC50 [9] was over 20 µM. For the same compound, the selectivity ratio at 72 h [10] was 1.3, the selectivity ratio at 72 h [11] was 0.8 and the selectivity ratio at 72 h [12] was 0.8. The selectivity ratio at 72 h [13] was 6.6, the selectivity ratio at 72 h [14] was 1.8 and the “Ratio IC50” value [15] was 2.1.
For `O=C(Cn1ccnc1[N+](=O)[O-])NCc1ccccc1` [BENZNIDAZOLE], the CC50 at 24 h [2] was over 4000 µM, the selectivity ratio [17] was over 38.6 and the IC50 [18] was 9.7 µM. The selectivity ratio [19] was over 413.
In the case of `O=C1C=C(Sc2ccccc2)c2ccccc2C1=O`, the IC50 [1] is reported as 24.3 µM, the CC50 at 24 h [2] is reported as 36.9 µM and the selectivity ratio [17] is reported as 1.52. The IC50 [18] was 1.3 µM, the selectivity ratio [19] was 28.4 and the IC50 [3] was 12.8 µM. For the same compound, the IC50 [4] was over 20 µM, the IC50 [5] was over 20 µM and the IC50 [6] was 6.08 µM. The IC50 [7] was 15.7 µM, the IC50 [8] was 15.6 µM and the IC50 [9] was over 20 µM. It also gave a selectivity ratio at 72 h [10] of 2.2, a selectivity ratio at 72 h [11] of 0.7 and a selectivity ratio at 72 h [12] of 0.7. The selectivity ratio at 72 h [13] was 4.6, the selectivity ratio at 72 h [14] was 1.8 and the “Ratio IC50” value [15] was 1.8. The Activity [20] was “Active” and the Activity [16] was “Active”.
With `C#CCOC1=C/C(=N\c2ccc(Cl)cc2)c2ccccc2C1=O` the IC50 [3] was 18.9 µM, the IC50 [4] was 16.2 µM and the IC50 [5] was 14.6 µM. For the same compound, the IC50 [6] was 11 µM, the IC50 [7] was 12.8 µM and the IC50 [8] was 16.4 µM. For the same compound, the IC50 [9] was over 20 µM, the selectivity ratio at 72 h [10] was 1.6 and the selectivity ratio at 72 h [11] was 1.9. It also gave a selectivity ratio at 72 h [12] of 2.1, a selectivity ratio at 72 h [13] of 2.8 and a selectivity ratio at 72 h [14] of 2.4. For the same compound, the “Ratio IC50” value [15] was 1.9 and the Activity [16] was “Active”.
`Cc1cccc(SC2=CC(=O)C(=O)c3ccccc32)c1` showed an IC50 [1] of 65.6 µM, a CC50 at 24 h [2] of 67.3 µM and a selectivity ratio [17] of 1.03. For the same compound, the IC50 [18] was 4.6 µM, the selectivity ratio [19] was 14.6 and the IC50 [3] was 19.6 µM. For the same compound, the IC50 [4] was over 20 µM, the IC50 [5] was over 20 µM and the IC50 [6] was 5.42 µM. The IC50 [7] was 16.2 µM, the IC50 [8] was 12.7 µM and the IC50 [9] was over 20 µM. For the same compound, the selectivity ratio at 72 h [10] was 1.8, the selectivity ratio at 72 h [11] was 1 and the selectivity ratio at 72 h [12] was 1. For the same compound, the selectivity ratio at 72 h [13] was 6.6, the selectivity ratio at 72 h [14] was 2.2 and the “Ratio IC50” value [15] was 2.8.
For `COc1ccc(SC2=CC(=O)C(=O)c3ccccc32)cc1`, the IC50 [1] was 112 µM, the CC50 at 24 h [2] was 41.5 µM and the selectivity ratio [17] was 0.37. It also gave an IC50 [18] of 3.9 µM, a selectivity ratio [19] of 10.6 and an IC50 [3] of over 20 µM. For the same compound, the IC50 [4] was over 20 µM, the IC50 [5] was over 20 µM and the IC50 [6] was 9.38 µM. The IC50 [7] was 13.3 µM, the IC50 [8] was over 20 µM and the IC50 [9] was over 20 µM. For the same compound, the selectivity ratio at 72 h [10] was 1, the selectivity ratio at 72 h [11] was 1 and the selectivity ratio at 72 h [12] was 1. For the same compound, the selectivity ratio at 72 h [13] was 3.6, the selectivity ratio at 72 h [14] was 2.5 and the “Ratio IC50” value [15] was 1.
`COc1ccc(/N=C2\C=C(OCc3cn(S(=O)(=O)c4ccc(C)cc4)nn3)C(=O)c3ccccc32)cc1` showed an IC50 [1] of over 500 µM, a CC50 at 24 h [2] of 44.3 µM and a selectivity ratio [17] of over 11.3. The IC50 [3] was 7.43 µM, the IC50 [4] was 8.39 µM and the IC50 [5] was over 20 µM. The IC50 [6] was 6.96 µM, the IC50 [7] was over 20 µM and the IC50 [8] was 4.58 µM. It also gave an IC50 [9] of over 20 µM, a selectivity ratio at 72 h [10] of 2.9 and a selectivity ratio at 72 h [11] of 2.6. The selectivity ratio at 72 h [12] was 1, the selectivity ratio at 72 h [13] was 3.3 and the selectivity ratio at 72 h [14] was 1. The “Ratio IC50” value [15] was 5.4.
